Laboratory results reported in BindingDB's records for doi:10.1021/jm970266p (Universidad Central De Venezuela, 1997).

Target: T1, Falcipain 2 (Plasmodium falciparum, UniProt Q9N6S8)
T1 sequence (Q9N6S8 whole entry): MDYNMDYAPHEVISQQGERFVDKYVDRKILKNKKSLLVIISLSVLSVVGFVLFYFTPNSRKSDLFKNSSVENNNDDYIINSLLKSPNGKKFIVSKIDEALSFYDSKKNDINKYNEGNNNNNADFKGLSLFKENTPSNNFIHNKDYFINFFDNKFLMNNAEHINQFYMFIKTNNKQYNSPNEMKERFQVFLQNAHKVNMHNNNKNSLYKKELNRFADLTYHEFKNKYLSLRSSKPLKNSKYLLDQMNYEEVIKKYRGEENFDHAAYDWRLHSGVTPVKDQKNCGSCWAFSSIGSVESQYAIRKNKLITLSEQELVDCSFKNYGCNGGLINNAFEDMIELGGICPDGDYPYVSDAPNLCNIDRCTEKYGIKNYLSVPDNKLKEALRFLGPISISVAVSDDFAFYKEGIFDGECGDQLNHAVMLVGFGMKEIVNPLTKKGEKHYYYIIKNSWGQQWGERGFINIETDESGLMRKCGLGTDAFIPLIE
Assay: Inhibition of falcipain activity
Method in brief: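 Soluble parasite extract containing falcipain (30 nM) preincubated 30 min at room temperature with compound (100× DMSO stocks) and 10 mM DTT in 0.1 M sodium acetate, pH 5.5. Z-Phe-Arg-AMC then added to 50 μM final. Fluorescence (ex 380, em 460 nm) followed continuously for 30 min. Rates compared with DMSO controls. Multiple concentrations tested in duplicate or triplicate; IC50 extrapolated from % control activity curves.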

| SMILES | IC50 [µM] |
| --- | --- |
| COc1cccc(C2CC(=O)C3Sc4cc(F)ccc4N=C3C2)c1OC (centres undefined) [2-(2,3-Dimethoxy-phenyl)-7-fluoro-2,3-dihydro-1H,10H-phenothiazin-4-one] | 20 |
| O=C1CC(c2ccc(Cl)cc2Cl)CC2=Nc3ccc(F)cc3SC12 (centres undefined) [2-(2,4-Dichloro-phenyl)-7-fluoro-2,3-dihydro-1H,10H-phenothiazin-4-one] | 10 |
| COc1ccc(C2CC(=O)C3Sc4cc(F)ccc4N=C3C2)cc1OC (centres undefined) [2-(3,4-Dimethoxy-phenyl)-7-fluoro-2,3-dihydro-1H,10H-phenothiazin-4-one] | 20 |
| CC1(C)CC(=O)C2Sc3cc(Cl)ccc3N=C2C1 (centres undefined) [7-Chloro-2,2-dimethyl-2,3-dihydro-1H,10H-phenothiazin-4-one] | 30 |
| COc1cccc(C2CC(=O)C3Sc4cc(Cl)ccc4N=C3C2)c1OC (centres undefined) [7-Chloro-2-(2,3-dimethoxy-phenyl)-2,3-dihydro-1H,10H-phenothiazin-4-one] | 10 |
| O=C1CC(c2ccc(Cl)cc2Cl)CC2=Nc3ccc(Cl)cc3SC12 (centres undefined) [7-Chloro-2-(2,4-dichloro-phenyl)-2,3-dihydro-1H,10H-phenothiazin-4-one] | 10 |
| O=C1CC(c2ccc(Cl)cc2Cl)CC2=Nc3ccc(Cl)cc3S(=O)(=O)C12 (centres undefined) [7-Chloro-2-(2,4-dichloro-phenyl)-5,5-dioxo-2,3,5,10-tetrahydro-1H-5lambda*6*-phenothiazin-4-one] | 30 |
| COc1ccc(C2CC(=O)C3Sc4cc(Cl)ccc4N=C3C2)cc1OC (centres undefined) [7-Chloro-2-(3,4-dimethoxy-phenyl)-2,3-dihydro-1H,10H-phenothiazin-4-one] | 30 |
| COc1cccc(C2CC(=O)C3Sc4cc(Cl)ccc4N=C3C2)c1 (centres undefined) [7-Chloro-2-(3-methoxy-phenyl)-2,3-dihydro-1H,10H-phenothiazin-4-one] | 20 |
| COc1ccc(C2CC(=O)C3Sc4cc(Cl)ccc4N=C3C2)cc1 (centres undefined) [7-Chloro-2-(4-methoxy-phenyl)-2,3-dihydro-1H,10H-phenothiazin-4-one] | 10 |
| COc1ccc(C2CC(=O)C3C(=Nc4ccc(Cl)cc4S3(=O)=O)C2)cc1 (centres undefined) [7-Chloro-2-(4-methoxy-phenyl)-5,5-dioxo-2,3,5,10-tetrahydro-1H-5lambda*6*-phenothiazin-4-one] | 30 |
| O=C1CC(c2ccccc2)CC2=Nc3ccc(Cl)cc3SC12 (centres undefined) [7-Chloro-2-phenyl-2,3-dihydro-1H,10H-phenothiazin-4-one] | 10 |
| CC1(C)CC(=O)C2C(=Nc3ccc(F)cc3S2(=O)=O)C1 (centres undefined) [7-Fluoro-2,2-dimethyl-5,5-dioxo-2,3,5,10-tetrahydro-1H-5lambda*6*-phenothiazin-4-one] | 5 |
| COc1cccc(C2CC(=O)C3Sc4cc(F)ccc4N=C3C2)c1 (centres undefined) [7-Fluoro-2-(3-methoxy-phenyl)-2,3-dihydro-1H,10H-phenothiazin-4-one] | 20 |
| COc1cccc(C2CC(=O)C3C(=Nc4ccc(F)cc4S3(=O)=O)C2)c1 (centres undefined) [7-Fluoro-2-(3-methoxy-phenyl)-5,5-dioxo-2,3,5,10-tetrahydro-1H-5lambda*6*-phenothiazin-4-one] | 5 |
| O=C1CC(c2ccccc2)CC2=Nc3ccc(F)cc3SC12 (centres undefined) [7-Fluoro-2-phenyl-2,3-dihydro-1H,10H-phenothiazin-4-one] | 20 |

The remaining compounds from weak to strong by IC50, led by results:

| IC50 [µM] | SMILES |
| --- | --- |
| 5 | COc1ccc(C2CC(=O)C3C(=Nc4ccc(F)cc4S3(=O)=O)C2)cc1OC (centres undefined) [2-(3,4-Dimethoxy-phenyl)-7-fluoro-5,5-dioxo-2,3,5,10-tetrahydro-1H-5lambda*6*-phenothiazin-4-one] |
| 5 | O=C1CC(c2ccc(Cl)cc2)CC2=Nc3ccc(F)cc3SC12 (centres undefined) [2-(4-Chloro-phenyl)-7-fluoro-2,3-dihydro-1H,10H-phenothiazin-4-one] |
| 5 | O=C1CC(c2ccc(Cl)cc2)CC2=Nc3ccc(F)cc3S(=O)(=O)C12 (centres undefined) [2-(4-Chloro-phenyl)-7-fluoro-5,5-dioxo-2,3,5,10-tetrahydro-1H-5lambda*6*-phenothiazin-4-one] |
| 5 | CC1(C)CC(=O)C2C(=Nc3ccc(Cl)cc3S2(=O)=O)C1 (centres undefined) [7-Chloro-2,2-dimethyl-5,5-dioxo-2,3,5,10-tetrahydro-1H-5lambda*6*-phenothiazin-4-one] |
| 4 | COc1cccc(C2CC(=O)C3C(=Nc4ccc(Cl)cc4S3(=O)=O)C2)c1OC (centres undefined) [7-Chloro-2-(2,3-dimethoxy-phenyl)-5,5-dioxo-2,3,5,10-tetrahydro-1H-5lambda*6*-phenothiazin-4-one] |
| 4 | O=C1CC(c2ccc(Cl)cc2)CC2=Nc3ccc(Cl)cc3SC12 (centres undefined) [7-Chloro-2-(4-chloro-phenyl)-2,3-dihydro-1H,10H-phenothiazin-4-one] |
| 4 | O=C1CC(c2ccc(Cl)cc2)CC2=Nc3ccc(Cl)cc3S(=O)(=O)C12 (centres undefined) [7-Chloro-2-(4-chloro-phenyl)-5,5-dioxo-2,3,5,10-tetrahydro-1H-5lambda*6*-phenothiazin-4-one] |
| 4 | O=C1CC(c2ccccc2)CC2=Nc3ccc(Cl)cc3S(=O)(=O)C12 (centres undefined) [7-Chloro-5,5-dioxo-2-phenyl-2,3,5,10-tetrahydro-1H-5lambda*6*-phenothiazin-4-one] |
